The target of assay [1] is Protein kinase C gamma type (Homo sapiens, UniProt P05129). Put plainly: Inhibition of recombinant human PKCgamma using myelin basic protein as substrate incubated for 60 mins in presence of […] and ATP by microbeta scintillation counter analysis. In outline: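 Radiometric filter-plate assay with recombinant human PKCγ (128 pmol/L) phosphorylating myelin basic protein (0.25 mg/mL). Buffer: 90 mmol/L HEPES pH 7.5, 5 mmol/L MgCl2, 100 µmol/L CaCl2, phosphatidylserine, diacylglycerol, 0.001% Triton X-100, 4% DMSO, 30 µmol/L ATP plus 32P-ATP. Enzyme added to start; ran 60 min at room temperature; H3PO4 quench; phosphocellulose capture. IC50 from a three-variable logistic fit to a 10-point series, 1–2,000 nmol/L.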

The subject of assay [2] is PC-3. Put plainly: Antiproliferative activity against human PC-3 cells assessed as reduction in cell growth upto 10 uM measured after 6 days by propidium iodide staining based analysis. In kind it is functional. As to conditions: time 6.0 day. In outline:
(§1)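 ATCC-sourced lines grown without antibiotics; 1,000 cells/well in 1% FBS medium, refed ±drug on days 1 and 4 over a 6-day course. On day 7, propidium iodide (10 μg/mL in D-PBS) read after 30 min for nonviable cells, plate frozen at -80°C 2 h, thawed and reread; proliferative index = postfreeze minus prefreeze signal.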

The test system of assay [3] is Hs-578T. Put plainly: Antiproliferative activity against human Hs-578T cells assessed as reduction in cell growth upto 10 uM measured after 6 days by propidium iodide staining based analysis. The note with it: time 6.0 day. The assay is classed as functional. In outline:
as §1

For assay [4], the system named is T47D. Put plainly: Antiproliferative activity against human T47D cells assessed as reduction in cell growth upto 10 uM measured after 6 days by propidium iodide staining based analysis. In kind it is functional. As to conditions: time 6.0 day. In outline:
as §1

Assay [5] has as its system NCI-H322M. Put plainly: Antiproliferative activity against human NCI-H322M cells assessed as reduction in cell growth upto 10 uM measured after 6 days by propidium iodide staining based analysis. In kind it is functional. The note with it: time 6.0 day. In outline: as §1
In assay [6] the test system is SK-OV-3. Put plainly: Antiproliferative activity against human SK-OV-3 cells assessed as reduction in cell growth upto 10 uM measured after 6 days by propidium iodide staining based analysis. As to conditions: time 6.0 day. The assay is classed as functional. In outline: as §1
Assay [7] deals with 786-0. Put plainly: Antiproliferative activity against human 786-0 cells assessed as reduction in cell growth upto 10 uM measured after 6 days by propidium iodide staining based analysis. The assay is classed as functional. As to conditions: time 6.0 day. In outline:
as §1

Assay [8] has as its system A498. Put plainly: Antiproliferative activity against human A498 cells assessed as reduction in cell growth upto 10 uM measured after 6 days by propidium iodide staining based analysis. In kind it is functional. As to conditions: time 6.0 day. In outline: as §1
Assay [9] relates to HCT-116. Put plainly: Induction of apoptosis in human HCT-116 cells assessed as increase in apoptotic cells incubated for 72 hrs by TUNEL staining based analysis (reference value: 2%). In kind it is functional. The note with it: dose 4 µmol/L, at 4 µM.
The test system of assay [10] is HCT-116. Put plainly: Induction of apoptosis in human HCT-116 cells assessed as increase in apoptotic cells in sub-G0-G1 fraction at 0.3 to 4 micromol/L incubated for 72 hrs by TUNEL staining based analysis. As to conditions: dose 0.3-4 µmol/L. In kind it is functional, cell-based.
The target in assay [11] is Protein kinase C theta type (Homo sapiens) (UniProt Q04759). Put plainly: Inhibition of PKCteta (unknown origin) at 1 micromol/L relative to control. The note with it: dose 1.0 µmol/L. In outline: (§2)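 Commercial kinase profiler panel run to the provider's protocol, with the compound tested at 1 µmol/L. Activity is expressed as percent of kinase activity without compound.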

Assay [12] addresses Protein kinase C epsilon type (Homo sapiens) (UniProt Q02156). Put plainly: Inhibition of PKCepsilon (unknown origin) at 1 micromol/L relative to control. The note with it: dose 1.0 µmol/L. In outline:
as §2

In assay [13] the target is Protein kinase C eta type (Homo sapiens) (UniProt P24723). Put plainly: Inhibition of PKCeta (unknown origin) at 1 micromol/L relative to control. The note with it: dose 1.0 µmol/L. In outline: as §2
Assay [14] concerns the target Protein kinase C iota type (Homo sapiens) (UniProt P41743). Put plainly: Inhibition of PKCIota (unknown origin) at 1 micromol/L relative to control. The note with it: dose 1.0 µmol/L. In outline:
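Commercial kinase profiling panel run by the provider's protocol at a single inhibitor concentration of 1 µmol/L. Activity expressed as percent of kinase activity without inhibitor.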

Assay [15] has as its target Dual specificity mitogen-activated protein kinase kinase 6 (Homo sapiens) (UniProt P52564). Put plainly: Inhibition of MKK6 (unknown origin) at 1 micromol/L relative to control. As to conditions: dose 1.0 µmol/L. In outline:
as §2

Assay [16] has as its target RAC-beta serine/threonine-protein kinase (Homo sapiens) (UniProt P31751). Put plainly: Inhibition of PKBbeta (unknown origin) at 1 micromol/L relative to control. As to conditions: dose 1.0 µmol/L. In outline:
as §2

For assay [17], the target named is Mitogen-activated protein kinase 11 (Homo sapiens) (UniProt Q15759). Put plainly: Inhibition of SAPK2b (unknown origin) at 1 micromol/L relative to control. The note with it: dose 1.0 µmol/L. In outline:
as §2

Assay [18] addresses Mitogen-activated protein kinase 12 (Homo sapiens) (UniProt P53778). Put plainly: Inhibition of SAPK3 (unknown origin) at 1 micromol/L relative to control. As to conditions: dose 1.0 µmol/L. In outline:
as §2

The subject of assay [19] is HCT-116. Put plainly: Inhibition of ERK in human HCT-116 cells at 1 micromol/L measured upto 4 hrs by Western blotting analysis. The assay is classed as cell-based. As to conditions: dose 1.0 µmol/L. In outline:
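Cultured tumor cells treated with 1 μmol/L drug; lysates in cell extraction buffer with protease inhibitors, western blotted with phospho-specific antibodies (pGSK3β Ser9, pAKT Thr308, phospho-ERK) alongside total GSK3β/AKT.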
On the technique in general: In western blotting, separated proteins are transferred to a membrane and probed.

Assay [20] deals with HCT-116. Put plainly: Antitumor activity against human HCT-116 cells xenografted in athymic nude mouse assessed as reduction in tumor growth at 75 mg/kg, po administered twice daily measured after 21 days. In kind it is functional, organism-based. As to conditions: time 21.0 day. In outline:
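Female athymic nude mice, 6–8 weeks, 5 million cells s.c. flank in 1:1 serum-free medium/matrigel; at group mean 100 mm³, 75 mg/kg by gavage twice daily in 10% acacia for 21 days, n = 9/group, vehicle controls; caliper volume A²×B×0.536; two-way repeated measures analysis.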
Background: A xenograft is tissue or cells of one species grown in another, often human tumour cells in immunodeficient mice.

The subject of assay [21] is U-87 MG. Put plainly: Antitumor activity against human U-87 MG cells xenografted in athymic nude mouse assessed as reduction in GSK3beta phosphorylation at serine 9 residue at 75 mg/kg, po administered twice daily measured after 2 to 8 hrs by ELISA method relative to control. The assay is classed as functional, U-87MG ATCC. Details: scale not given: the % may be the effect or the level left. The note with it: time 2-8 hrs. In outline: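 U87MG-bearing nude mice, 75 mg/kg twice daily by gavage; on day 21 tumors harvested 2, 4 or 8 h post-dose, lysates measured by pGSK3β Ser9 ELISA versus vehicle tumors; Dunnett's method, ANOVA.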

For assay [22], the system named is HCT-116. Put plainly: Antitumor activity against human HCT-116 cells xenografted in athymic nude mouse assessed as reduction in GSK3beta phosphorylation at serine 9 residue at 75 mg/kg, po administered twice daily measured after 30 mins by ELISA method relative to control. In kind it is functional. Details: scale not given: the % may be the effect or the level left. The note with it: 0.5 h. In outline: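 HCT116-bearing nude mice, 75 mg/kg by gavage; tumors and PBMCs harvested 0.5, 2, 4, 8 h post-dose, n = 5 per time point. PBMCs from five mice pooled via CPT tube. Lysates assayed by pGSK3β Ser9 immunometric ELISA (tumor 400–600 μg, PBMC 50–100 μg protein/well); percent of vehicle control, Dunnett/ANOVA.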

Assay [23] deals with Glycogen synthase kinase-3 beta (Homo sapiens) (UniProt P49841). The note with it: U-87 MG, dose 1.0 µmol/L, time <= 4.0 hrs.
The nature of assay [24]: Antitumor activity against human HCT116 cells implanted in athymic nude mouse assessed as reduction in GSK3beta phosphorylation at serine 9 residue at 75 mg/kg, po administered twice daily measured after 2 to 4 hrs by ELISA method relative to control. More on the design: scale not given: the % may be the effect or the level left. The note with it: time 2-4 hrs. (In general: An ELISA detects its analyte on a solid surface through an enzyme-linked reagent.)

Activity calls are given as the source filed them. The rule behind the calls is not given here.

These results are taken from ChEMBL document CHEMBL5715938, “The protein kinase Cbeta-selective inhibitor, Enzastaurin (LY317615.HCl), suppresses signaling through the AKT pathway, induces apoptosis, and suppresses growth of human colon cancer and glioblastoma xenografts” (Cancer Res, 2005).

Sequence of Glycogen synthase kinase-3 beta (Homo sapiens) (P49841 whole entry, looked up): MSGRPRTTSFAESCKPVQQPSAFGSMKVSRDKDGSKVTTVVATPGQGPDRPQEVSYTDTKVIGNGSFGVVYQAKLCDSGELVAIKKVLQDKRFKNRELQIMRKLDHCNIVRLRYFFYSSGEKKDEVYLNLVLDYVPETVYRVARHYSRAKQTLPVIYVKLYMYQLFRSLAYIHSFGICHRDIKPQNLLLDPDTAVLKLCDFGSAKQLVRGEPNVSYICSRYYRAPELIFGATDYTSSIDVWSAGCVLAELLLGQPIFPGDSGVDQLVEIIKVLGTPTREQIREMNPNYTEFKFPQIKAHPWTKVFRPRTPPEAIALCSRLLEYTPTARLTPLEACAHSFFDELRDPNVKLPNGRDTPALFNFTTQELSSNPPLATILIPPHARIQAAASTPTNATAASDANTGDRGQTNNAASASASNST
Sequence of RAC-beta serine/threonine-protein kinase (Homo sapiens) (P31751 whole entry): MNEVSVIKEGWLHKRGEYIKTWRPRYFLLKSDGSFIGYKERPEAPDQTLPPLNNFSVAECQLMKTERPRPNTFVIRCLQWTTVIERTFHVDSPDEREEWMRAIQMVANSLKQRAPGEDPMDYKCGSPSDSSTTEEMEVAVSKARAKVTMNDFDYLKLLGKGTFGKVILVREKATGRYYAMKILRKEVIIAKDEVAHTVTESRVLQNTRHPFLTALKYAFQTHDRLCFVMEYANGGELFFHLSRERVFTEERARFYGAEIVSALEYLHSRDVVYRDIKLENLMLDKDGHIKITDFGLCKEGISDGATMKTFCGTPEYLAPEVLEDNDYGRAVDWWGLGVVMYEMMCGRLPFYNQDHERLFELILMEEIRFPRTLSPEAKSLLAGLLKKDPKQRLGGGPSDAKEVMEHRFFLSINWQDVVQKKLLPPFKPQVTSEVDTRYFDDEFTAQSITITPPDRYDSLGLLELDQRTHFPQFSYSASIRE
Sequence of Dual specificity mitogen-activated protein kinase kinase 6 (Homo sapiens) (P52564 whole entry): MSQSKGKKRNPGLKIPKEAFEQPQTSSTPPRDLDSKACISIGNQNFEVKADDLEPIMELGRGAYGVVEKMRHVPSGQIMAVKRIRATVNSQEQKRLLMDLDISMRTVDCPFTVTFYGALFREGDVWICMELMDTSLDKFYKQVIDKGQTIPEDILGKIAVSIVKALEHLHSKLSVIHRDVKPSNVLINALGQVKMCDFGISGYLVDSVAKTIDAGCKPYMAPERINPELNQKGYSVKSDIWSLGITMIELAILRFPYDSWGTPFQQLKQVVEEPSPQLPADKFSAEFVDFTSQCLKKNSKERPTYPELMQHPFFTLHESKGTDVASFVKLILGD
Sequence of Protein kinase C theta type (Homo sapiens) (Q04759 whole entry, looked up): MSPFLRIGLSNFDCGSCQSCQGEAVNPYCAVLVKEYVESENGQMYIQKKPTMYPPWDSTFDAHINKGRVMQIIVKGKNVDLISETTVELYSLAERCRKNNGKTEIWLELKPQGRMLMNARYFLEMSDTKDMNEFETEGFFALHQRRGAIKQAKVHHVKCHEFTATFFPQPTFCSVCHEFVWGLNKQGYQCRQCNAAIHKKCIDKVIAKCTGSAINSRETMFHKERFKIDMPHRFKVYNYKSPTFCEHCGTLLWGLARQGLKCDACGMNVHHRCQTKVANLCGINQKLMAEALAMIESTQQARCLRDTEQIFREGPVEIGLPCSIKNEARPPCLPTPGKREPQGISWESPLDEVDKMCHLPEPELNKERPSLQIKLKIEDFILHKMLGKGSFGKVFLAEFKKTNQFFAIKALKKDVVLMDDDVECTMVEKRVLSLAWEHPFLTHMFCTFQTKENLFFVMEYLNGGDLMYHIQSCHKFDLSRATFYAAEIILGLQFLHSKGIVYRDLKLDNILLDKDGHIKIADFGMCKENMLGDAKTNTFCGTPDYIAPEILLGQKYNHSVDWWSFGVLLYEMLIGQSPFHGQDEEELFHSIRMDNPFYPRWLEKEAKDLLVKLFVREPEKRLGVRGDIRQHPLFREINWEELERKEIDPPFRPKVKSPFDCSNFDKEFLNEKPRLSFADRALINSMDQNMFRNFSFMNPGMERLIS
Sequence of Protein kinase C eta type (Homo sapiens) (P24723 whole entry): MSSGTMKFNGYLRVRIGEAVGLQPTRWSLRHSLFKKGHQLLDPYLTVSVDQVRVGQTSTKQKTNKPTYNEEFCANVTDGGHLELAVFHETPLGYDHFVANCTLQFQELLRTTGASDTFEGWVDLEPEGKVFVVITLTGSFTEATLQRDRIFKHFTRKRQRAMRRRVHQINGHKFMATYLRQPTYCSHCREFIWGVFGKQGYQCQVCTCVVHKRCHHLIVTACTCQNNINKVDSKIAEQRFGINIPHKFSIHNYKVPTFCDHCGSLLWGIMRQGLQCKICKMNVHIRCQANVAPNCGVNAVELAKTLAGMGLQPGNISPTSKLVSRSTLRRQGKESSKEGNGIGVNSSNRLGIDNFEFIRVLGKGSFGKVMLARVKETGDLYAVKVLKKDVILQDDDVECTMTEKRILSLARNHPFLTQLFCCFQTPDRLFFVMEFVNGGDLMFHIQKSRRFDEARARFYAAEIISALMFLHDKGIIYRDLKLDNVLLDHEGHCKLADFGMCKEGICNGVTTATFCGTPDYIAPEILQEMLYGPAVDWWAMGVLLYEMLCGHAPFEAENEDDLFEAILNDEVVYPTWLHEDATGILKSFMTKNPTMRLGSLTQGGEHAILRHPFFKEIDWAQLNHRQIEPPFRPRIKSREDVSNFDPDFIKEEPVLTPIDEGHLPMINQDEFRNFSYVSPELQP
Sequence of Mitogen-activated protein kinase 11 (Homo sapiens) (Q15759 whole entry): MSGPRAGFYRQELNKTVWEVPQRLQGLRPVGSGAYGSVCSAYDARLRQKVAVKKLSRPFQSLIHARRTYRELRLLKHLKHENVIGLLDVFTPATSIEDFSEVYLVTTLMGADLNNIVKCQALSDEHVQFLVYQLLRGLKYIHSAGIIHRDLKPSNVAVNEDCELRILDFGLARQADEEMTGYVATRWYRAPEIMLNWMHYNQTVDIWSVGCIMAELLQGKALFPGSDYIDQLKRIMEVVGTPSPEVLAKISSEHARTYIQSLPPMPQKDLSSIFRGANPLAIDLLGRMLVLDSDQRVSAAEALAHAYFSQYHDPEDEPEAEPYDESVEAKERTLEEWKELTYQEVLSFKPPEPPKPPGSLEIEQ
Sequence of Mitogen-activated protein kinase 12 (Homo sapiens) (P53778 whole entry): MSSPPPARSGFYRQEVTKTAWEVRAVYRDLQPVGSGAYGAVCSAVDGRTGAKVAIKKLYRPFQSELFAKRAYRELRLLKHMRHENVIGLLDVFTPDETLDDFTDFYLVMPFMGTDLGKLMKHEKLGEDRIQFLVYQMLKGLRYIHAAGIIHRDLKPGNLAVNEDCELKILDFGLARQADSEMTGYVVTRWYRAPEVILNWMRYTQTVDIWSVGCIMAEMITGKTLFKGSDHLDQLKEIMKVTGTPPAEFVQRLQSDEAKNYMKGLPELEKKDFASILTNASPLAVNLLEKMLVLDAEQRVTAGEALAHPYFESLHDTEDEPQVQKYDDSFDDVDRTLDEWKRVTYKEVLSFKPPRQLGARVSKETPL
Sequence of Protein kinase C iota type (Homo sapiens) (P41743 whole entry): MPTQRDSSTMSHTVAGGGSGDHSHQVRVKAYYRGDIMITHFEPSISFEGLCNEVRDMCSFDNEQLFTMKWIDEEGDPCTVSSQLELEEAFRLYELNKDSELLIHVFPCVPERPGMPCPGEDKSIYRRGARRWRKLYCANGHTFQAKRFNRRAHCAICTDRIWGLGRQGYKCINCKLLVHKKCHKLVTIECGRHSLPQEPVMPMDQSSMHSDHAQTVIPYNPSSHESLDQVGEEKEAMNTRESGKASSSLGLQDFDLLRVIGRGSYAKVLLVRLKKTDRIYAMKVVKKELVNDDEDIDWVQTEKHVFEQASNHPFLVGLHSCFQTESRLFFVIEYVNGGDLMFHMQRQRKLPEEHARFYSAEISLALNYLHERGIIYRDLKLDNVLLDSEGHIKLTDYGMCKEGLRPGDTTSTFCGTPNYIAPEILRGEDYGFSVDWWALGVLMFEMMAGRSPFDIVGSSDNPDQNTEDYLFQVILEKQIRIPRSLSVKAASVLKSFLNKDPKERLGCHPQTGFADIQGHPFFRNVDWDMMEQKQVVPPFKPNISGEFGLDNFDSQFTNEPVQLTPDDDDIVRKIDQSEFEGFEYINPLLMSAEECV

Turning to `Cl.Cn1cc(C2=C(c3cn(C4CCN(Cc5ccccn5)CC4)c4ccccc34)C(=O)NC2=O)c2ccccc21` [ENZASTAURIN HYDROCHLORIDE], the IC50 (in general, the midpoint of a concentration-inhibition curve) in [1] is 83 nM. The outcome in [2], in [10] and in assay [20] was Active. Besides, the outcome in assay [3], in [4], in [5], in [6], in assay [7] and in assay [8] was inactive. The Activity in [9] is on record as above 50%; in assay [21] it was above 50%; in [22], 50%; in assay [24], above 60%. The % control activity was determined as 2% in assay [11]; 9% in assay [12]; 53% in [13]; 91% in assay [14]; 99% in [15]; 100% in assay [16]. Further, the % control activity came out at 96% in assay [17] and 88% in assay [18]. Further, the inhibition entry in assay [19] is “inactive”. Also, in assay [23], the inhibition entry was “Active”.
